Laboratory results published in ChEMBL document CHEMBL1926564, “Design, synthesis and biological activity of original pyrazolo-pyrido-diazepine, -pyrazine and -oxazine dione derivatives as novel dual Nox4/Nox1 inhibitors” (Bioorg Med Chem, 2011).
pIC50, pKi: −log10 of the molar value.

Tests used:
[1] = target: T1, NADPH oxidase 4 (Homo sapiens, UniProt Q9NPH5); assay: Antagonist activity at human NOX4 expressed in CHO cell membrane coexpressing tetracylin repressor assessed as inhibition of ROS production after 20 mins by cell-free amplex red assay; type: functional; settings: in the assay text read “HEK293 cell membrane” for “CHO cell membrane”
T1 sequence (Q9NPH5 whole entry): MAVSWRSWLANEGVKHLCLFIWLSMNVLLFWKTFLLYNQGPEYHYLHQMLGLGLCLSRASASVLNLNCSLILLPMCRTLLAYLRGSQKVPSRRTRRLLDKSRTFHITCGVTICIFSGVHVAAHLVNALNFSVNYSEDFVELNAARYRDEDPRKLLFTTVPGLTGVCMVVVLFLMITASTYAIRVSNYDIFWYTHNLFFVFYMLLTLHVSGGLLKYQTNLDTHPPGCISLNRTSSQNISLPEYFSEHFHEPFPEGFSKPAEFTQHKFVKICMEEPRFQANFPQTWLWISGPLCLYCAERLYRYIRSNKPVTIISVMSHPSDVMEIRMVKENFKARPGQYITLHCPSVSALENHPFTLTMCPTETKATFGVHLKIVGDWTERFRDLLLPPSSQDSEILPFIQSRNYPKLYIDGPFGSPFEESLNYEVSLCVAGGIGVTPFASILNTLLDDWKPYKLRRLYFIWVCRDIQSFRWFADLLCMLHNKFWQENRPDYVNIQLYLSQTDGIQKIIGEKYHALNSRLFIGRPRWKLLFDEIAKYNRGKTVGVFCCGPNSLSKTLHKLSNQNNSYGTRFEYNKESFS
Method in brief: (§1)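 Membranes from tetracycline-induced (24 h) Nox-expressing cells or human PMN (Nox2), sucrose-gradient purified; or xanthine oxidase. Incubated in PBS with Amplex Red, HRP and cofactors; NADPH (Nox) or xanthine starts ROS. Compound 1 nM–100 µM, 20 min at 37 °C, plate-reader. Background without membranes or agonist. Ki by Cheng-Prusoff; mean of ≥3 experiments in triplicate.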

[2] = Tmax in Sprague-Dawley rat at 10 mg/kg, po; type: ADME, organism-based; parameters: dose 10 mg/kg, route oral; settings: in vivo
Method in brief: (§2)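 Rats in two groups of three: 5 mg/kg iv in EDPW (10% EtOH, 10% DMA, 30% PG, 50% water) or 10 mg/kg oral in aqueous 0.5% CMC/0.25% Tween 20. Carotid arterial cannula blood sampled up to 24 h. Plasma levels by LC/MS/MS (LLOQ 1.00 ng/mL); noncompartmental analysis.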

[3] = Clearance in Sprague-Dawley rat at 10 mg/kg, po; type: ADME, organism-based; parameters: dose 10 mg/kg, route oral; settings: in vivo; method in brief: as §2
[4] = target: T2, NADPH oxidase 5 (Homo sapiens, UniProt Q96PH1); assay: Antagonist activity at human NOX5 assessed as inhibition of ROS production after 20 mins by cell-free amplex red assay; type: functional; method in brief: as §1
T2 sequence (Q96PH1 whole entry): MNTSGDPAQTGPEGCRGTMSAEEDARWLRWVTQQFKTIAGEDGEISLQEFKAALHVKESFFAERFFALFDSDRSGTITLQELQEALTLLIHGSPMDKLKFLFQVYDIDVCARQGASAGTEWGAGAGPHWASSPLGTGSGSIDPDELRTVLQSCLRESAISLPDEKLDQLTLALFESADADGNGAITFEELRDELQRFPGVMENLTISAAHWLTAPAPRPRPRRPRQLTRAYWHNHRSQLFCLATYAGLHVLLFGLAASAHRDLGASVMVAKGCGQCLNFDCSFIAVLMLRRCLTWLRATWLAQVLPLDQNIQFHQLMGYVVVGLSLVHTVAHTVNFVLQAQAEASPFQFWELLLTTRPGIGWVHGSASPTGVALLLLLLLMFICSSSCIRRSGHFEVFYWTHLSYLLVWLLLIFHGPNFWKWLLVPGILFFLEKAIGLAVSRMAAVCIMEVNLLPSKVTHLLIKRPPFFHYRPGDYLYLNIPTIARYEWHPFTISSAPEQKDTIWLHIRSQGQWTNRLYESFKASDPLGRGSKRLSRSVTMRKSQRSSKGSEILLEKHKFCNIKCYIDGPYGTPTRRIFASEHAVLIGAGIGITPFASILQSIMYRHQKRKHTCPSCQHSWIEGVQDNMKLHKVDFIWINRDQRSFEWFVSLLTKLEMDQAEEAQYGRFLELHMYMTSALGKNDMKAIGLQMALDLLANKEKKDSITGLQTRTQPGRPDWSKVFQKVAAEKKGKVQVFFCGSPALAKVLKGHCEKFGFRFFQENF

[5] = Lipophilicity, log D of the compound at pH 7.4; type: physicochemical; settings: buffer
[6] = Fraction unbound in rat plasma containing 50% plasma protein; type: ADME, cell-free
Method in brief: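 Rat plasma protein binding in 50% plasma; fraction unbound reported.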

[7] = Clearance in Sprague-Dawley rat at 5 mg/kg, iv; type: ADME, organism-based; parameters: dose 5 mg/kg, route intravenous; settings: in vivo; method in brief: as §2
[8] = target: T3, Cytochrome P450 1A2 (Homo sapiens, UniProt P05177); assay: Inhibition of human recombinant CYP1A2 assessed as inhibition of fluorescent metabolite formation; type: ADME
T3 sequence (P05177 whole entry): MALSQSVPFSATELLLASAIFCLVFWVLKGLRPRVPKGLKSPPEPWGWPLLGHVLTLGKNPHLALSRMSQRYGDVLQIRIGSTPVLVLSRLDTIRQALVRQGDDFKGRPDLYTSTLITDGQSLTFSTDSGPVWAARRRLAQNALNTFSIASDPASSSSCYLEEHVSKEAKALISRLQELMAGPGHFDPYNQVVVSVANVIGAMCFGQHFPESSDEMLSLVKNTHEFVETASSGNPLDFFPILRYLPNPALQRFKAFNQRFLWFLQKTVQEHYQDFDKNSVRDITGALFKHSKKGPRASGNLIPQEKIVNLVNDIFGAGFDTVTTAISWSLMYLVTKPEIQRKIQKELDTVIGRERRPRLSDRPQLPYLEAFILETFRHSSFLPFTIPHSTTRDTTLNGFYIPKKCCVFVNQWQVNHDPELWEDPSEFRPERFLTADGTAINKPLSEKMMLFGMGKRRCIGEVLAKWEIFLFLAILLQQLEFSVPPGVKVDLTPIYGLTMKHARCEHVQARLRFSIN
Method in brief: (§3)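 Compound 0.1–25 µM (0.3% DMSO) incubated with microsomes, NADPH and isoform-specific probe substrate. CYP2C19, 2C9, 2D6, 3A4 metabolites measured by mass spectrometry; CYP1A2 by fluorescent metabolite. IC50 from reduced metabolite formation versus vehicle.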

[9] = target: hERG (Homo sapiens, UniProt Q12809); assay: Inhibition of hERG at 1 uM by patch clamp assay; type: toxicity
[10] = test system: Salmonella typhimurium; assay: Genotoxicity in Salmonella Typhimurium at 100 uM by AMES test; type: toxicity, organism-based; settings: salmonella enterica subsp. enterica serovar typhimurium
[11] = target: Xanthine dehydrogenase/oxidase (Homo sapiens, UniProt P47989); assay: Inhibition of xanthine oxidase assessed as inhibition of ROS production after 20 mins by cell-free amplex red assay; method in brief: as §1
[12] = target: Cytochrome P450 2D6 (Homo sapiens, UniProt P10635); assay: Inhibition of human recombinant CYP2D6 by mass spectrophotometry; type: ADME; method in brief: as §3
[13] = target: Cytochrome P450 3A4 (Homo sapiens, UniProt P08684); assay: Inhibition of human recombinant CYP3A4 by mass spectrophotometry; type: ADME; method in brief: as §3
[14] = test system: Salmonella typhimurium; assay: Mutagenicity in Salmonella Typhimurium at 100 uM by AMES test; type: toxicity, organism-based; settings: salmonella enterica subsp. enterica serovar typhimurium

Sequence of Cytochrome P450 3A4 (P08684 whole entry): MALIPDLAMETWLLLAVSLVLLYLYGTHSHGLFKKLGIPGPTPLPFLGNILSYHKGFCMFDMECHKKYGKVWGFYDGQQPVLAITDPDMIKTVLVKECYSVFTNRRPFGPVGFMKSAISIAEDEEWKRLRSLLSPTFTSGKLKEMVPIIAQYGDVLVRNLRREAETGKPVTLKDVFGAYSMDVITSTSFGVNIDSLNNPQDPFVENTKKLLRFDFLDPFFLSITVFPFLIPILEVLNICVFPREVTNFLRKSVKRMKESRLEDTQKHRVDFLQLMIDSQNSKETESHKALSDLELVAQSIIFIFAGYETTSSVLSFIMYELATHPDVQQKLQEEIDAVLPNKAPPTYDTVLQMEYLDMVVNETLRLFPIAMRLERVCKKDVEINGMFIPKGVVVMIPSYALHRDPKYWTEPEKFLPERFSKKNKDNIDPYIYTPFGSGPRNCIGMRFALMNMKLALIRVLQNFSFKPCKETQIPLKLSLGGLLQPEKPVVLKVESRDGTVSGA
Sequence of Xanthine dehydrogenase/oxidase (P47989 whole entry): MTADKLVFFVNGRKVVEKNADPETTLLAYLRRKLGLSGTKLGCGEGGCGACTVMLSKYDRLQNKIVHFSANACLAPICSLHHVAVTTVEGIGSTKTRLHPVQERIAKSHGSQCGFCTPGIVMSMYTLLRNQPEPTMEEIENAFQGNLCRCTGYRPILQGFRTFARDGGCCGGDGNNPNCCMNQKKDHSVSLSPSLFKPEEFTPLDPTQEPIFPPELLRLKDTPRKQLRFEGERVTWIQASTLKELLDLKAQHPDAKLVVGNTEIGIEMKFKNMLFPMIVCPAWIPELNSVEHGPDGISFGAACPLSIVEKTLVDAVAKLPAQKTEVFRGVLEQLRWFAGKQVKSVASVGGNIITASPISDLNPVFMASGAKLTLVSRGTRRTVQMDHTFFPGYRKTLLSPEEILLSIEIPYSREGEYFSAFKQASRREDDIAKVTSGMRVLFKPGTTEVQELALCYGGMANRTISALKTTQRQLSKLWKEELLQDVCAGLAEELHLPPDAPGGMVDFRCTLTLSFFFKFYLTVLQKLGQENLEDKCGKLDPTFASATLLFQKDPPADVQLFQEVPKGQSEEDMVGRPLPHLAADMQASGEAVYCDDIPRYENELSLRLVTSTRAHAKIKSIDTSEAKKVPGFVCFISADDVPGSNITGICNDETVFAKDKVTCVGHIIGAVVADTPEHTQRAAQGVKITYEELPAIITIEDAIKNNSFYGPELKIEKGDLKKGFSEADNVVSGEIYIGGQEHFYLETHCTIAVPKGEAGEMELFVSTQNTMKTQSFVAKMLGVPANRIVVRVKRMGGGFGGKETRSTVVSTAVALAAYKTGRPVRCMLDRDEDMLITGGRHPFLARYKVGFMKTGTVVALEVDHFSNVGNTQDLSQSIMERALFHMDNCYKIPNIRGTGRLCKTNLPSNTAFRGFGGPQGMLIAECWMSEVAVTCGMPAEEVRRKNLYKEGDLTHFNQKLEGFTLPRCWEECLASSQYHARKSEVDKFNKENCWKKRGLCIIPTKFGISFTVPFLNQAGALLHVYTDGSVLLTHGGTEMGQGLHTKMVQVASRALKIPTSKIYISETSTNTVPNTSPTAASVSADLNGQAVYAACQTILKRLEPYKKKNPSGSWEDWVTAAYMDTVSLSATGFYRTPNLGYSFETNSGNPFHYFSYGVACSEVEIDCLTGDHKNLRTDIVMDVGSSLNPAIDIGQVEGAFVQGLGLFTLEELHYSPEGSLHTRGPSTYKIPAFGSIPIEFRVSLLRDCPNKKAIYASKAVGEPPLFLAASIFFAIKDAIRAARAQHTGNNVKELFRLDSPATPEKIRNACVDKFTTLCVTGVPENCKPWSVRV
Sequence of hERG (Q12809 whole entry): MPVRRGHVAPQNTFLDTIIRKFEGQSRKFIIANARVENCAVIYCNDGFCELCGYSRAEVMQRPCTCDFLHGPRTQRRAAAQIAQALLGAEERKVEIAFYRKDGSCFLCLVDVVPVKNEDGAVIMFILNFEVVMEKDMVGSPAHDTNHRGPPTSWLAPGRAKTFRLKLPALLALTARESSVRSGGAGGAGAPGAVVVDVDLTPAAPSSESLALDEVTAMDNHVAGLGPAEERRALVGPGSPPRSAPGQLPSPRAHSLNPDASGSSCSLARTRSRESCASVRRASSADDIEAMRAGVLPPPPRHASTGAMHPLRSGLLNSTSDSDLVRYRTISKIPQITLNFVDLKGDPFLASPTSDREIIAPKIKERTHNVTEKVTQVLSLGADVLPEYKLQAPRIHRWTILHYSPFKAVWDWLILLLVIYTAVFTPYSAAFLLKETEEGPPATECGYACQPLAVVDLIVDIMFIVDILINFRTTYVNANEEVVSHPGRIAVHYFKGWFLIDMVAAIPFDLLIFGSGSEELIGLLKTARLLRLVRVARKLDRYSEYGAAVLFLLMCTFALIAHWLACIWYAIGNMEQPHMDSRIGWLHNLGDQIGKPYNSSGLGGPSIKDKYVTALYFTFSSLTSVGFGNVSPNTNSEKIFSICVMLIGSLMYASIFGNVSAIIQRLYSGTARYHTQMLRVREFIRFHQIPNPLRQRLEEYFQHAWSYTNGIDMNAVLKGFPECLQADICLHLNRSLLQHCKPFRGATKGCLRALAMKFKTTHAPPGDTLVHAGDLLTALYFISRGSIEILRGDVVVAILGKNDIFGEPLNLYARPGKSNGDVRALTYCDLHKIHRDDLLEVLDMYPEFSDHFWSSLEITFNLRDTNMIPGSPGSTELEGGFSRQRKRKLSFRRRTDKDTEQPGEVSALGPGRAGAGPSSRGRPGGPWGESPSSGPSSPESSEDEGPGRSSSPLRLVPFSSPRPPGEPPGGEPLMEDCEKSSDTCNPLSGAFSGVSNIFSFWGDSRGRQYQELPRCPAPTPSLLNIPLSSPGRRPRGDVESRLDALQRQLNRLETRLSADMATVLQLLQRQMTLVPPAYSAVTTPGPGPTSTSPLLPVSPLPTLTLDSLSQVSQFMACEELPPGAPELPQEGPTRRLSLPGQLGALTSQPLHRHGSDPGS
Sequence of Cytochrome P450 2D6 (P10635 whole entry): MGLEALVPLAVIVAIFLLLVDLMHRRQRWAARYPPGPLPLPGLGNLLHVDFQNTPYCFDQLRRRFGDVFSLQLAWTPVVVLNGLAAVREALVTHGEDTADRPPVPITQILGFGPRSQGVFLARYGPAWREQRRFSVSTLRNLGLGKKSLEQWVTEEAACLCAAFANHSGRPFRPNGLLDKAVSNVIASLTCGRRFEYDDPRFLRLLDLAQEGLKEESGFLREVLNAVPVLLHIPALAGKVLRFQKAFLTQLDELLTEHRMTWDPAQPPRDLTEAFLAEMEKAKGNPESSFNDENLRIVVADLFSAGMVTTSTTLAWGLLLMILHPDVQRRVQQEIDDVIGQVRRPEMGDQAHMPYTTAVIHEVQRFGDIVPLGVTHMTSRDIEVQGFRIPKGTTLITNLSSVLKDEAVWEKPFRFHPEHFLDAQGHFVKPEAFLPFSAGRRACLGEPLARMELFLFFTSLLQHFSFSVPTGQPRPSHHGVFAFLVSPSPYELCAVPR

Row | pKi [1] | Tmax [2] [min] | CL/F [3] [L/h/kg] | pKi [4] | logD [5] | fraction unbound [6] | clearance [7] [L/h/kg] | pIC50 [8] | pKi [11] | pIC50 [12] | pIC50 [13] | SMILES | inhibition at 1 µM [9] [%] | Activity [10] | Activity [14]
1 | 7.17 | 15 | 1.02 | 6.27 | 1.1 | 0.026 | 0.46 | – | – | – | – | Cl.O=c1c2c3n(c(=O)cc2[nH]n1-c1ccccc1Cl)CCCN(Cc1ccccn1)C3 | – | – | –
2 | 7.14 | 19.8 | 0.26 | 6.38 | 2.23 | 0.12 | 0.13 | < 4.60 | < 4.52 | < 4.60 | < 4.60 | Cl.O=c1c2c3n(c(=O)cc2[nH]n1-c1ccccc1Cl)CCCN(Cc1ccccc1)C3 | 8.7 | Non-toxic | Non-toxic
